# PP1 counter = blocks human PP1-alpha phosphatase, a PP5 counter-screen; hit rate 0.9% among 320,000; inhibition, % at 6.7 µM; purified PP1alpha, OMFP fluorescence; AID 2235; P62136;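 active means inhibition above the mean inhibition of all tested compounds plus 3 SD, computed separately for each screening campaign, cut at about 15% in these data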
# Target sequence (P62136 whole entry, looked up): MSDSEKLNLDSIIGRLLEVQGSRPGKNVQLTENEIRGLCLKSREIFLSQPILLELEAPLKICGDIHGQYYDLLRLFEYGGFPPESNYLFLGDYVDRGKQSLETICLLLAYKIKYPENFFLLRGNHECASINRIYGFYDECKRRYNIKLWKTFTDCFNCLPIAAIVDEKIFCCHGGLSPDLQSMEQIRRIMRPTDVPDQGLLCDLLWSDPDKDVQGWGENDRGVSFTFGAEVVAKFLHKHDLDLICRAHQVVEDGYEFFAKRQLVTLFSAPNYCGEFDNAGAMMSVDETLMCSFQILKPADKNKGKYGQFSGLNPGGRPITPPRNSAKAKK
# T cruzi repl = T. cruzi replication inhibition; hit rate 1.4% among 300,000; AID 1885; T. cruzi beta-gal in NIH3T3, luminescence, 90 h; inhibition, % (concentration not given with the values);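 active means mean inhibition across valid replicates above about 55%, limit read from the data; inconclusive means mean below that limit but half or more replicates reach it; inactive means mean below it, under half of replicates reach it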;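 further: signal also drops with host cell toxicity which is not excluded here; 0% = plate median of DMSO wells and 100% = zero luminescence signal; higher percent means less beta-gal luminescence so fewer parasites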
#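 System: NIH/3T3 fibroblasts plus reporter T. cruzi. Medium: DMEM plus 2% FBS. Probe or stimulus: 5000 reporter trypomastigotes per well. Compound: single 50 nL compound addition per well in DMSO. Incubation: co-culture of at least 90 h after 3 h attachment. Detection: GalScreen β-gal luminescence, detergent lysis, 60 min. Evaluation: parasite load inhibition, %.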
# AI-2 QS modul = modulators of Vibrio harveyi AI-2 quorum sensing system | Vibrio harveyi JMH597 AI-2 luminescence/OD600 ratio, 9 h; stronger effect = lower value; strain lacks LuxN and CqsS sensors; 0 = neutral-control median | hit rate 0.4% among 300,000 | AID 2094 | activity change, % at 7.5 µM; in the data active means activity change below about -75%, passing the limit was not always enough; inconclusive means no clear call, values can overlap the other calls;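 further: luminescence divided by OD600 gain over 9 h not by final OD600 alone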
# p-CIP stab down = compounds decreasing mouse p/CIP protein stability. Q05BA5. hit rate 0.01% among 290,000. F442A p/CIP-EGFP cells, EGFP fluorescence, 16 h. decrease of EGFP signal, % at 10 µM;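 active means EGFP signal decrease of at least 30% at 10 µM or well 3 SD below plate mean, unless failing retest; inactive means the rest, including hits failing retest or dose response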
# UBC13 polyUb = inhibitors of human UBC13 polyubiquitin chain formation. P61088. TR-FRET. inhibition, % at 20 µM. hit rate 0.47% among 330,000. AID 485273; in the data active means inhibition above about 45%, passing the limit was not always enough; inconclusive means no clear call, values can overlap the other calls
# Target sequence (P61088 whole entry, looked up): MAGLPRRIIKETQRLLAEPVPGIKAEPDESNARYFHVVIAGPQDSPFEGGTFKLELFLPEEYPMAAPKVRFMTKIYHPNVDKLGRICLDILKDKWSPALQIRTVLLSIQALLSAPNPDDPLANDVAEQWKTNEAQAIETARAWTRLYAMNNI
# PP1 inh confirm = confirmation of human PP1 phosphatase inhibitors. shares compounds with PP1 counter. purified PP1alpha, OMFP substrate fluorescence. inhibition, % at 6.7 µM. hit rate 52% among 1,900. AID 2358;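 active means mean PP1 inhibition above a set limit taken from the earlier primary screen, cut at about 15% in these data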
# PP5 inh counter = PP5 phosphatase inhibition, counter-screen for PP1 inhibitors; purified PP5c, OMFP fluorescence; AID 2360; shares compounds with PP1 counter; hit rate 4% among 1,900; inhibition, % at 6.7 µM;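 active means mean PP5 inhibition over triplicate wells above about 9.5% taken from the earlier PP1 screen, limit read from the data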
# * hit, by the source's call; ? = inconclusive; / = no result shown. A selection: hits, their analogues and other compounds. The true share with any hit is near 2.8%.
SMILES,PP1 counter,T cruzi repl,AI-2 QS modul,p-CIP stab down,UBC13 polyUb,PP1 inh confirm,PP5 inh counter
O=C(O)c1ccccc1C(=O)Nc1ccccc1,-7.0,-10.1,10.4,-16.0,-2.2,/,/
C/C(CC(=O)Nc1ccc(OCc2ccccc2)cc1)=N\NC(=O)C(=O)Nc1cccc(C)c1,17.9*,-17.2,11.3,0.9,-8.5,0.1,-6.3
CSCCC(NC(=O)COc1ccccc1)C(=O)N(C)CC(=O)Nc1c(C)cccc1C (stereo unspecified),21.4*,-10.9,13.6,/,-4.0,-4.6,-4.2
O=C(N/N=C/c1ccncc1)c1cccc(S(=O)(=O)Nc2ccc(Cl)cc2)c1,20.8*,1.7,-3.4,-9.0,6.9,6.5,-3.8
CCCCN(C(=O)CSc1ncn[nH]1)c1c(N)n(Cc2ccccc2)c(=O)[nH]c1=O,-0.8,/,/,/,5.5,/,/
CCOc1ccc(C(=O)Nc2nnc(NC(=S)Nc3ccccc3)s2)cc1,18.9*,30.8,32.8,-1.2,14.2,32.9*,3.8
C#CCOCCOCCOCCNc1nc(N2CCOCC2)nc(N2CCN(C(=O)[C@H](Cc3cc4ccccc4[nH]3)n3cc([C@@H](N)C(C)CC)nn3)CC2)n1 (stereo partly specified),4.1,?,11.8,-13.7,25.7,/,/
CCOC(=O)c1ccc(NC(=O)COc2ccc(-n3cnnn3)cc2)cc1,20.0*,-8.0,-10.0,7.7,-13.0,4.7,-5.8
N#CC(C#N)=CNc1cccnc1,-2.8,-10.7,3.7,5.7,-2.6,/,/
O=C(Nc1cccc(C(F)(F)F)c1)c1ccc2nc(-c3ccco3)c(-c3ccco3)nc2c1,32.3*,5.9,13.5,-9.0,11.0,11.5,-0.2
CCCC(=O)NC(c1ccccc1Cl)c1ccc2cccnc2c1O (stereo unspecified),19.9*,52.4,/,-13.5,-38.2,10.1,-3.0
Cn1c(SCC(=O)c2ccc3c(c2)Cc2ccccc2-3)nnc1-c1ccccc1,26.0*,-21.0,20.5,2.5,8.2,31.5*,-1.2
O=C(O)c1c[nH]c2ccc(S(=O)(=O)N3CCN(c4ccc(F)cc4)CC3)cc2c1=O,43.6*,-19.8,29.7,-10.7,2.6,32.0*,-3.7
Cc1ccc(-c2nnn(CC(=O)O)n2)cc1,-1.1,-4.8,22.5,-1.3,-2.3,/,/
CC(C)(C)CN1CCNC(=O)C1CC(=O)NCCN1CCCc2ccccc21 (stereo unspecified),-0.9,-7.6,11.2,-8.6,12.6,/,/
O=C(COC(=O)CNC(=O)c1ccc(Cl)cc1)Nc1ccc(Cl)cc1C(F)(F)F,0.0,-27.6,-4.8,-4.3,5.2,/,/
COc1cc(NC(=O)C(C)N2CCN(C(=O)C3CC3)CC2)cc(OC)c1 (stereo unspecified),-0.1,/,/,/,-25.2,/,/
NC(=O)CC(NC(=O)Cc1ccc(Br)cc1)c1ccc(NCCc2cccc(F)c2)c([N+](=O)[O-])c1 (stereo unspecified),18.5*,5.2,13.8,-12.0,-46.2,23.3*,-4.3
CC1=CC(C)(C)Nc2ccc(OC(=O)C(C)N3C(=O)c4ccccc4C3=O)cc21 (stereo unspecified),4.1,-11.6,8.9,-21.6,3.6,/,/
Cc1nnc(NC(=O)c2ccc3ccccc3c2)o1,19.2*,/,/,-0.4,-7.0,8.3,-2.4
COc1cc(/C=C2/SC(=S)N(Cc3ccccc3)C2=O)ccc1OCC(=O)O,20.3*,-2.2,17.7,-14.1,-32.6,11.8,-0.8
Nc1ccc(S(=O)(=O)Nc2nccc(/C=C/c3ccc(Cl)cc3Cl)n2)cc1,18.5*,4.1,9.3,6.0,10.8,20.6*,-5.4
COc1ccc(-c2c(=O)n(OCc3ccccc3[N+](=O)[O-])c3ccccc3[n+]2[O-])c(OC)c1,-0.8,9.4,7.9,-0.8,3.4,/,/
N#Cc1c(SCC(=O)Nc2nccs2)sc2c(O)cc(=O)[nH]c12,26.4*,4.8,53.3,-10.1,-5.3,1.3,-2.7
Cc1cccc(N(C)C(=O)CN(C)S(=O)(=O)c2ccc3c(c2)c(=O)n(C)c(=O)n3C)c1,0.1,-2.4,-7.0,-14.0,-1.8,/,/
SMILES,PP1 counter,T cruzi repl,AI-2 QS modul,p-CIP stab down,UBC13 polyUb,PP1 inh confirm,PP5 inh counter
CCNS(=O)(=O)c1ccc2nc(NC(=O)/C=C/c3cc(OC)c(OC)c(OC)c3)sc2c1,21.1*,0.6,20.8,1.6,1.3,19.9*,-4.8
CCOc1ccc(S(=O)(=O)N(CC(=O)N/N=C/c2ccc(-c3ccc([N+](=O)[O-])cc3)o2)c2ccccc2)cc1,32.9*,21.9,0.9,-3.9,-19.8,35.1*,-0.4
CCOC(=O)c1sc(NC(=O)CSc2n[nH]c(-c3ccc(Cl)cc3Cl)n2)c(C#N)c1C,-1.6,-20.8,13.6,-7.7,-18.6,/,/
COCCn1c(=S)[nH]c2cc(C(=O)NC(C)C)ccc2c1=O,-0.8,/,/,-14.4,1.2,/,/
CCOc1ccc(NC(=S)Nc2ccc(OCC)cc2)cc1,-3.0,20.3,16.7,-0.2,-4.2,/,/
COc1ccc(/C=N/Nc2cc(C)nc(-n3nc(C)cc3C)n2)cc1,38.6*,43.8,26.2,-1.5,-8.3,49.7*,0.3
CC(=O)Nc1cccc(NC(=O)CSc2nc(=O)n3cccc(C)c3n2)c1,-3.2,-2.8,8.7,/,-4.4,/,/
Oc1ccc(C[C@@H]2CNCCN2CCc2cccc3ccccc23)cc1,-1.5,20.4,-4.8,/,29.4,/,/
CCCCn1c(/C=N/Nc2nc3ccccc3[nH]2)nc2ccccc21,20.6*,39.1,14.5,-11.2,-19.1,12.3,-1.1
O=C(N/N=C\c1c(O)ccc2ccccc12)c1ccc(O)cc1,3.7,19.8,33.4,-5.5,-22.5,/,/
Nc1c(C(=O)c2ccc(Br)cc2)oc2ccccc12,17.7*,5.8,11.0,5.9,-0.2,-3.6,-3.4
CCn1nc([N+](=O)[O-])c(C(C#N)c2nc3cc(C(F)(F)F)ccc3s2)c(Cl)c1=O (stereo unspecified),22.3*,-15.6,27.6,-9.6,-143.7,22.1*,4.7
COc1ccc(CNCCc2ccccc2)cc1OCC(N)=O,2.6,?,9.7,6.1,-4.9,/,/
CC(=O)c1cccc(NC(=O)CCc2nnc3ccc(NCc4ccc5c(c4)OCO5)nn23)c1,0.8,-32.7,-7.6,-9.9,14.2,/,/
COc1ccc2nc(NC(=O)/C=C/c3ccc4c(c3)OCO4)sc2c1,-1.9,-19.3,-4.7,-5.2,-14.0,/,/
CN(CC(=O)Nc1ccccc1Cl)C(=O)COC(=O)/C=C/c1cccc(C(F)(F)F)c1,0.9,/,/,/,-8.3,/,/
Cc1[nH]c2ccccc2c1C(c1ccccn1)N1CCCC1 (stereo unspecified),-2.1,1.0,17.8,-8.1,-0.4,/,/
CC(C)(CO)C(O)C(=O)NCCC#N (stereo unspecified),-8.0,-10.4,31.4,21.7,-2.1,/,/
CC(=O)c1cccc(S(=O)(=O)N2CCCC(c3nc4c(nnn4Cc4cccc(Cl)c4)c(=O)[nH]3)C2)c1 (stereo unspecified),20.2*,-2.0,40.2,2.4,-10.2,15.5*,1.9
Cc1ccc(S(=O)(=O)n2ccc3c(OCCOCCSCC(NC(=O)OC(C)(C)C)C(=O)O)cccc32)cc1 (stereo unspecified),20.7*,7.5,33.8,-12.7,-18.8,9.3,3.7
